Reference: ChEMBL document CHEMBL4196022, “Alkynyl-containing phenylthiazoles: Systemically active antibacterial agents effective against methicillin-resistant Staphylococcus aureus (MRSA)” (Eur J Med Chem, 2018)
Values after ≈ are worked out from the molar mass of the structure shown.

Key:
Staphylococcus aureus [1] = experiment: Antibacterial activity against methicillin-resistant Staphylococcus aureus USA300 after 20 hrs by broth microdilution assay; format: functional; conditions: USA300, 20 h
In short: (§1)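 Broth microdilution per CLSI in cation-adjusted Mueller Hinton broth. Compounds serially diluted, in triplicate. Incubation at 37 °C for at least 20 hours. MIC taken as the lowest concentration with no visible bacterial growth.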

Staphylococcus aureus [2] = experiment: Bactericidal activity against methicillin-resistant Staphylococcus aureus USA300 up to 18 hrs by broth microdilution assay; format: functional; conditions: USA300, 18 h, read-out: MBC99.9
Staphylococcus aureus [3] = experiment: Ratio of MBC to MIC for methicillin-resistant Staphylococcus aureus USA300; format: functional
In short: (§2)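 MBC/MIC ratio. […] MBC by plating no-growth wells onto tryptic soy agar at 37 °C for at least 18 h; taken as the concentration giving 99.9% growth inhibition.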

Staphylococcus aureus [4] = experiment: Antibacterial activity against methicillin-resistant Staphylococcus aureus NRS107 after 20 hrs by broth microdilution assay; format: functional; conditions: NRS107, 20 h; in short: as §1
Staphylococcus aureus [5] = experiment: Bactericidal activity against methicillin-resistant Staphylococcus aureus NRS107 up to 18 hrs by broth microdilution assay; format: functional; conditions: NRS107, 18 h, read-out: MBC99.9
Staphylococcus aureus [6] = experiment: Antibacterial activity against methicillin-resistant Staphylococcus aureus NRS119 after 20 hrs by broth microdilution assay; format: functional; conditions: NRS119, 20 h; in short: as §1
Staphylococcus aureus [7] = experiment: Bactericidal activity against methicillin-resistant Staphylococcus aureus NRS119 up to 18 hrs by broth microdilution assay; format: functional; conditions: NRS119, 18 h, read-out: MBC99.9
Staphylococcus aureus [8] = experiment: Antibacterial activity against methicillin-resistant Staphylococcus aureus NRS123 (USA400) after 20 hrs by broth microdilution assay; format: functional; in short: as §1
Staphylococcus aureus [9] = experiment: Bactericidal activity against methicillin resistant Staphylococcus aureus NRS123 (USA400) up to 18 hrs by broth microdilution assay; format: functional; conditions: read-out: MBC99.9
Staphylococcus aureus [10] = experiment: Antibacterial activity against vancomycin-resistant Staphylococcus aureus VRS10 after 20 hrs by broth microdilution assay; format: functional; conditions: VRS10, 20 h; in short: as §1
Staphylococcus aureus [11] = experiment: Bactericidal activity against methicillin resistant vancomycin-resistant Staphylococcus aureus VRS10 up to 18 hrs by broth microdilution assay; format: functional; conditions: VRS10, 18 h, read-out: MBC99.9
Staphylococcus aureus [12] = experiment: Antibacterial activity against vancomycin-resistant Staphylococcus aureus VRS11a after 20 hrs by broth microdilution assay; format: functional; in short: as §1
Staphylococcus aureus [13] = experiment: Bactericidal activity against methicillin resistant vancomycin-resistant Staphylococcus aureus VRS11a up to 18 hrs by broth microdilution assay; format: functional; conditions: read-out: MBC99.9
Staphylococcus aureus [14] = experiment: Antibacterial activity against vancomycin-resistant Staphylococcus aureus VRS12 after 20 hrs by broth microdilution assay; format: functional; conditions: VRS12, 20 h; in short: as §1
Staphylococcus aureus [15] = experiment: Bactericidal activity against methicillin resistant vancomycin-resistant Staphylococcus aureus VRS12 up to 18 hrs by broth microdilution assay; format: functional; conditions: VRS12, 18 h, read-out: MBC99.9
In short: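 MBC set up from the MIC plates. Aliquots from wells with no growth spotted onto tryptic soy agar and incubated at 37 °C for at least 18 hours. MBC taken as the lowest concentration giving 99.9% inhibition of bacterial growth.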

Staphylococcus aureus [16] = experiment: Potency index, ratio of vancomycin MIC to compound MIC for antibacterial activity against vancomycin-resistant Staphylococcus aureus VRS10; format: functional
Staphylococcus aureus [17] = experiment: Potency index, ratio of vancomycin MIC to compound MIC for antibacterial activity against vancomycin-resistant Staphylococcus aureus VRS11a; format: functional
Staphylococcus aureus [18] = experiment: Potency index, ratio of vancomycin MIC to compound MIC for antibacterial activity against vancomycin-resistant Staphylococcus aureus VRS12; format: functional
Staphylococcus aureus [19] = experiment: Ratio of MBC to MIC for methicillin-resistant Staphylococcus aureus NRS107; format: functional; in short: as §2
Staphylococcus aureus [20] = experiment: Ratio of MBC to MIC for methicillin-resistant Staphylococcus aureus NRS119; format: functional; in short: as §2
Staphylococcus aureus [21] = experiment: Ratio of MBC to MIC for methicillin-resistant Staphylococcus aureus NRS123 (USA400); format: functional; in short: as §2
Staphylococcus aureus [22] = experiment: Ratio of MBC to MIC for vancomycin-resistant Staphylococcus aureus VRS10; format: functional; in short: as §2
Staphylococcus aureus [23] = experiment: Ratio of MBC to MIC for vancomycin-resistant Staphylococcus aureus VRS11a; format: functional; in short: as §2
Staphylococcus aureus [24] = experiment: Ratio of MBC to MIC for vancomycin-resistant Staphylococcus aureus VRS12; format: functional; in short: as §2
HRT-18 cell line = experiment: Cytotoxicity against human HRT18 cells assessed as reduction in cell viability up to 32 ug/ml after 2 hrs by MTS assay; format: cell-based; conditions: hrt-18, 2 h
[25] = Selectivity index, ratio of toxic concentration for human HRT18 cells to MIC for methicillin-resistant Staphylococcus aureus; format: toxicity; conditions: read-out: Selectivity Index

| SMILES | MIC (Staphylococcus aureus [1]) [µg/mL] | MBC (Staphylococcus aureus [2]) [µg/mL] | Ratio (Staphylococcus aureus [3]) | MIC (Staphylococcus aureus [4]) [µg/mL] | MBC (Staphylococcus aureus [5]) [µg/mL] | MIC (Staphylococcus aureus [6]) [µg/mL] | MBC (Staphylococcus aureus [7]) [µg/mL] | MIC (Staphylococcus aureus [8]) [µg/mL] | MBC (Staphylococcus aureus [9]) [µg/mL] | MIC (Staphylococcus aureus [10]) [µg/mL] | MBC (Staphylococcus aureus [11]) [µg/mL] | MIC (Staphylococcus aureus [12]) [µg/mL] | MBC (Staphylococcus aureus [13]) [µg/mL] | MIC (Staphylococcus aureus [14]) [µg/mL] | MBC (Staphylococcus aureus [15]) [µg/mL] | Ratio (Staphylococcus aureus [16]) | Ratio (Staphylococcus aureus [17]) | Ratio (Staphylococcus aureus [18]) | Ratio (Staphylococcus aureus [19]) | Ratio (Staphylococcus aureus [21]) | further results |
| --- | --- | --- | --- | --- | --- | --- | --- | --- | --- | --- | --- | --- | --- | --- | --- | --- | --- | --- | --- | --- | --- |
| C/C(=N\NC1=NCCN1)c1sc(-c2ccc(C#Cc3ccccc3)cc2)nc1C | 8 (≈ 20 µM) | 16 (≈ 40 µM) | <=3 | – | – | – | – | – | – | – | – | – | – | – | – | – | – | – | – | – | – |
| C/C(=N\NC(=N)N)c1sc(-c2ccc(C#CC(C)(C)N)cc2)nc1C | 64 (≈ 181 µM) | 64 (≈ 181 µM) | <=3 | – | – | – | – | – | – | – | – | – | – | – | – | – | – | – | – | – | – |
| C/C(=N\NC1=NCCN1)c1sc(-c2ccc(C#CCC3CCCC3)cc2)nc1C | 8 (≈ 19.7 µM) | 32 (≈ 78.9 µM) | <=3 | – | – | – | – | – | – | – | – | – | – | – | – | – | – | – | – | – | – |
| C/C(=N\NC1=NCCN1)c1sc(-c2ccc(C#CC3CCCC3)cc2)nc1C | 4 (≈ 10.2 µM) | 16 (≈ 40.9 µM) | <=3 | 16 (≈ 40.9 µM) | 32 (≈ 81.7 µM) | 32 (≈ 81.7 µM) | 32 (≈ 81.7 µM) | 16 (≈ 40.9 µM) | 32 (≈ 81.7 µM) | 4 (≈ 10.2 µM) | 8 (≈ 20.4 µM) | 8 (≈ 20.4 µM) | 8 (≈ 20.4 µM) | 16 (≈ 40.9 µM) | 16 (≈ 40.9 µM) | >100 | >100 | >100 | <=3 | <=3 | Ratio (Staphylococcus aureus [20]): <=3; Ratio (Staphylococcus aureus [22]): <=3; Ratio (Staphylococcus aureus [23]): <=3; Ratio (Staphylococcus aureus [24]): <=3 |
| C/C(=N\NC(=N)N)c1sc(-c2ccc(C#CCC3CCCC3)cc2)nc1C | 4 (≈ 10.5 µM) | 4 (≈ 10.5 µM) | <=3 | 2 (≈ 5.27 µM) | 4 (≈ 10.5 µM) | 4 (≈ 10.5 µM) | 4 (≈ 10.5 µM) | 2 (≈ 5.27 µM) | 2 (≈ 5.27 µM) | 2 (≈ 5.27 µM) | 4 (≈ 10.5 µM) | 4 (≈ 10.5 µM) | 4 (≈ 10.5 µM) | 2 (≈ 5.27 µM) | 2 (≈ 5.27 µM) | >100 | >100 | >100 | <=3 | <=3 | Ratio (Staphylococcus aureus [20]): <=3; Ratio (Staphylococcus aureus [22]): <=3; Ratio (Staphylococcus aureus [23]): <=3; Ratio (Staphylococcus aureus [24]): <=3 |
| CCCC#Cc1ccc(-c2nc(C)c(/C(C)=N/NC3=NCCN3)s2)cc1 | > 64 | > 64 | <=3 | – | – | – | – | – | – | – | – | – | – | – | – | – | – | – | – | – | – |
| CCCCCCC#Cc1ccc(-c2nc(C)c(/C(C)=N/NC(=N)N)s2)cc1 | 4 (≈ 10.5 µM) | 8 (≈ 21 µM) | <=3 | 4 (≈ 10.5 µM) | 8 (≈ 21 µM) | 1 (≈ 2.62 µM) | 4 (≈ 10.5 µM) | 4 (≈ 10.5 µM) | 4 (≈ 10.5 µM) | 2 (≈ 5.24 µM) | 4 (≈ 10.5 µM) | 0.5 (≈ 1.31 µM) | 2 (≈ 5.24 µM) | 2 (≈ 5.24 µM) | 4 (≈ 10.5 µM) | >100 | >100 | 8 | <=3 | <=3 | Ratio (Staphylococcus aureus [20]; read-out: Ratio): 4; Ratio (Staphylococcus aureus [22]): <=3; Ratio (Staphylococcus aureus [23]; read-out: Ratio): 4; Ratio (Staphylococcus aureus [24]): <=3; Activity (HRT-18 cell line): Non-Toxic; selectivity ratio [25]: 7 to 31 |
